# Measured values from different studies.
# Lines come from different studies, so protocols differ.
# TRPC3: Short transient receptor potential channel 3 (TRPC3, Homo sapiens, UniProt Q13507)
SMILES,target,test,test system,conditions,quantity,value
C=CC(=O)N1CCC(COCC(=O)N2CCN(c3nc(-c4cnc(N)nc4C(F)F)nc(N4CCOC[C@@H]4C)n3)CC2)CC1,"Serine/threonine-protein kinase WNK4 (WNK4, Homo sapiens, UniProt Q96J92)","binding, competition with immobilised ligand",,1 µM,remaining binding,46%
C=CC(=O)Nc1ccccc1C(=O)Nc1ccc(C#Cc2ccc(OC)cc2)nn1,"Fibroblast growth factor receptor 1 (FGFR1, Homo sapiens, UniProt P11362)","enzyme activity, inhibitor, radiometric",,1 µM,inhibition,3%
CCOC(=O)c1cnn(-c2ccc(NC(=O)C(Cl)=C(Cl)Cl)cc2)c1C(F)(F)F,TRPC3,"ion current, inhibitor, patch clamp",HEK293,10 µM,inhibition,88.6%
COc1ccc(CNC(=O)c2cc3c(cc2[N+](=O)[O-])OCO3)cc1,"Myeloperoxidase (MPO, Homo sapiens, UniProt P05164)","enzyme activity, inhibitor",,5 µM,inhibition,> 50%
C=CC(=O)N1C[C@@H](n2nc(C#Cc3c(F)cc4c(ncn4C4CC4)c3F)c(C(N)=O)c2NC)C[C@@H]1COC,"Serine/threonine-protein kinase 10 (STK10, Homo sapiens, UniProt O94804)","enzyme activity, inhibitor, mobility shift",,1 µM,inhibition,64.6%
COc1cc(-c2cncc3c2CN(C)Cc2cc(N4CCNCC4)ccc2-3)cc(OC)c1OC,"Interferon-induced, double-stranded RNA-activated protein kinase (EIF2AK2, Homo sapiens, UniProt P19525)","enzyme activity, inhibitor",,1 µM,remaining activity,102%
CCNC(=O)c1cn(-c2ccc(-n3ccc(Cl)c(Cl)c3=O)cc2)nc1C(F)(F)F,TRPC3,"ion current, inhibitor, patch clamp",HEK293,10 µM,inhibition,> 90%
CNc1ncc2c(/C=C/C(=O)N3CCC(OC)CC3)nn(Cc3cccc(C(F)(F)F)c3)c2n1,"Tyrosine-protein kinase Fgr (FGR, Homo sapiens, UniProt P09769)","enzyme activity, inhibitor, radiometric",,1 µM,remaining activity,90%
CCNC(=O)c1cnn(-c2ccc(-n3ccc(Cl)c(Cl)c3=O)cc2)c1C(F)(F)F,TRPC3,"ion current, inhibitor, patch clamp",HEK293,10 µM,inhibition,95.7%
Cc1cc([C@@H](C)Nc2ccccc2C(=O)O)c2nc(N3CCC(F)(F)CC3)c(C#N)c(=O)n2c1,"MAP kinase-interacting serine/threonine-protein kinase 2 (MKNK2, Homo sapiens, UniProt Q9HBH9)","binding, competition with immobilised ligand",,10 µM,remaining binding,100%
